This note sets out measurements from ChEMBL document CHEMBL1154032, “Substituted pyrimidines as cannabinoid CB1 receptor ligands” (Bioorg Med Chem Lett, 2009).

In general, pIC50 refers to the negative decadic logarithm of the IC50, by convention in mol/L.

SMILES strings stand for the structures. pIC50: −log10 of the molar value.

The first test deals with Cannabinoid receptor 2 (Homo sapiens, UniProt P34972). Kind of test: Displacement of [3H]WIN-55212-2 from human recombinant CB2 receptor expressed in CHOK1 cells by liquid scintillation spectrometry. It counts as cell-based, CHO-K1. In a few lines: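 Membranes from CHO K-1 cells transfected with human CB2, prepared as for brain tissue (TME buffer pH 7.4, 48,000g spin). About 10 µg membrane incubated with 3 nM [3H]WIN55,212-2 and graded ligand concentrations in TME with 0.5% fatty-acid-free BSA, 1 h at 30 °C. Filtered over PEI-soaked GF/B, washed five times ice-cold. IC50 from nonlinear regression, triplicate.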
Cannabinoid receptor 2, sequence (P34972 whole entry): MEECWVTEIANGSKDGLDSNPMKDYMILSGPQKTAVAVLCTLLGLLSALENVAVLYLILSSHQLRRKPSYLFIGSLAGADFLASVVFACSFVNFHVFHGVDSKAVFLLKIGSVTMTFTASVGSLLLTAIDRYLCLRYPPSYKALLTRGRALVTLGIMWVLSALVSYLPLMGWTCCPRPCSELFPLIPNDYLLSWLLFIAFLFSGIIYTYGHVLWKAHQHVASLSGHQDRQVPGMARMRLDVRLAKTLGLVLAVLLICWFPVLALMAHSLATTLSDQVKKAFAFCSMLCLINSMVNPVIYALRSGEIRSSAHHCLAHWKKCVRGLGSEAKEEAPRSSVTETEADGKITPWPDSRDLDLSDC
For orientation: Loss of bound radioactivity is the signal in a displacement assay; it reports binding, not function.
Regarding `CCCCNc1cc(N[C@@H](C)[C@@H](Cc2ccc(Cl)cc2)c2cccc(Br)c2)ncn1`, the negative logarithm of the IC50 (pIC50) is 5.53.

A further test deals with Cannabinoid receptor 1 (Rattus norvegicus, UniProt P20272). Kind of test: Displacement of [3H]CP-55940 from cannabinoid CB1 receptor in Sprague-Dawley rat cerebellar membrane by liquid scintillation spectrometry. Also on record: species or system Cerebellum. In a few lines: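 About 10 µg membrane incubated with 3 nM [3H]CP55,940, graded ligand concentrations, TME with 0.5% fatty-acid-free BSA, 1 h at 30 °C. PEI-soaked GF/B filtration, five ice-cold washes. IC50 by nonlinear regression, triplicate.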
Cannabinoid receptor 1, sequence (P20272 whole entry): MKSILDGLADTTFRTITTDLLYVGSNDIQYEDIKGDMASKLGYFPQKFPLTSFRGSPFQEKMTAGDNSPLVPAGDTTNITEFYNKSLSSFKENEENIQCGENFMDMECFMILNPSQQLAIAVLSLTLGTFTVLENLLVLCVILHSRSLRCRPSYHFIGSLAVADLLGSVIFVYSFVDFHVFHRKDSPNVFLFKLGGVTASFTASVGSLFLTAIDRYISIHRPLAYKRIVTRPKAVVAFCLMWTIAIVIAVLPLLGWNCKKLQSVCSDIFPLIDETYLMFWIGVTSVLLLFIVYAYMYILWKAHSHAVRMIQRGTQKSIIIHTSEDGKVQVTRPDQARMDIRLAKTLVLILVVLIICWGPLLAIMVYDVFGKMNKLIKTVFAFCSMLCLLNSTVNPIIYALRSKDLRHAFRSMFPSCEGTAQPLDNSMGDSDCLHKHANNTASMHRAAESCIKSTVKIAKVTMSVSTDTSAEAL
For `C[C@H](Nc1cc(NC2CCCC2)ncn1)[C@@H](Cc1ccc(Cl)cc1)c1cccc(Br)c1`, the negative logarithm of the IC50 (pIC50) was 7.61. Same read-out and setting: next, `Cc1nc(NC2CCCCCC2)cc(N[C@@H](C)[C@@H](Cc2ccc(Cl)cc2)c2cccc(Br)c2)n1`: 7.18. Still for that read-out and setting: as for `C[C@H](Nc1cc(NC2CCCCCC2)nc(C(F)(F)F)n1)[C@@H](Cc1ccc(Cl)cc1)c1cccc(Br)c1`, the figure is 7.41; as for `C[C@H](Nc1cc(Nc2ccc(F)cc2)ncn1)[C@@H](Cc1ccc(Cl)cc1)c1cccc(Br)c1`, 7.01. `C[C@H](Nc1cc(N2CCCCC2)ncn1)[C@@H](Cc1ccc(Cl)cc1)c1cccc(Br)c1`: the pIC50 was 7.68. The same measure, in the same setting: next, `C[C@H](Nc1cc(C2CCCCC2)ncn1)[C@@H](Cc1ccc(Cl)cc1)c1cccc(Br)c1`: 7.20; `C[C@H](Nc1cc(C2CCCC2)ncn1)[C@@H](Cc1ccc(Cl)cc1)c1cccc(Br)c1`: 7.40. Turning to `CCCCCOc1cc(N[C@@H](C)[C@@H](Cc2ccc(Cl)cc2)c2cccc(Br)c2)ncn1`, the negative-log IC50 (pIC50) is 6.69. Compound `CCCCCNc1cc(N[C@@H](C)[C@@H](Cc2ccc(Cl)cc2)c2cccc(Br)c2)ncn1` gave a pIC50 of 6.71.

Compound `CCCCC(CC)CNc1cc(N[C@@H](C)[C@@H](Cc2ccc(Cl)cc2)c2cccc(Br)c2)ncn1` (some centres not stated) gave a pIC50 of 6.99. Consider `Cc1nc(NC2CCCC2)cc(N[C@@H](C)[C@@H](Cc2ccc(Cl)cc2)c2cccc(Br)c2)n1`, for which the negative-log IC50 (pIC50) is 7.01. For the compound `CC(C)CNc1cc(N[C@@H](C)[C@@H](Cc2ccc(Cl)cc2)c2cccc(Br)c2)ncn1`, the pIC50 was 6.81.

On to `C[C@H](Nc1cc(NCC2CCCO2)ncn1)[C@@H](Cc1ccc(Cl)cc1)c1cccc(Br)c1` (some centres not stated), for which the pIC50 is 6.94. For `CCCCNc1cc(N[C@@H](C)[C@@H](Cc2ccc(Cl)cc2)c2cccc(Br)c2)nc(C(F)(F)F)n1`, the pIC50 is 7.36. As for `C[C@H](Nc1cc(NC2CCCCC2)ncn1)[C@@H](Cc1ccc(Cl)cc1)c1cccc(Br)c1`, the negative-log IC50 (pIC50) was 7.56.

On to `C[C@H](Nc1cc(NC2CCCCCC2)ncn1)[C@@H](Cc1ccc(Cl)cc1)c1cccc(Br)c1`, for which the negative-log IC50 (pIC50) was 7.34.

In the case of `C[C@H](Nc1cc(NCC2CCCCC2)ncn1)[C@@H](Cc1ccc(Cl)cc1)c1cccc(Br)c1`, the pIC50 was 7.15. On the same count and under the same terms, as for `CCN(C)c1cc(N[C@@H](C)[C@@H](Cc2ccc(Cl)cc2)c2cccc(Br)c2)ncn1`, the figure is 6.97. On the same count and under the same terms, as for `C[C@H](Nc1cc(Nc2ccccc2)ncn1)[C@@H](Cc1ccc(Cl)cc1)c1cccc(Br)c1`, the figure is 7.17; as for `CC1CC(C)CN(c2cc(N[C@@H](C)[C@@H](Cc3ccc(Cl)cc3)c3cccc(Br)c3)ncn2)C1` (some centres not stated), 6.55. On the same count and under the same terms, next, `CCCCNc1cc(N[C@@H](C)[C@@H](Cc2ccc(Cl)cc2)c2cccc(Br)c2)ncn1`: 7.79; `CCCCCCOc1cc(N[C@@H](C)[C@@H](Cc2ccc(Cl)cc2)c2cccc(Br)c2)ncn1`: 6.87; `CC[C@H](Nc1cc(NC2CCCC2)ncn1)[C@@H](Cc1ccc(Cl)cc1)c1cccc(Br)c1`: 7.20. For the compound `CC[C@H](Nc1cc(NC2CCCCC2)ncn1)[C@@H](Cc1ccc(Cl)cc1)c1cccc(Br)c1`, the negative logarithm of the IC50 (pIC50) is 6.24. The same measure, in the same setting: as for `COc1cc(N[C@@H](C)[C@@H](Cc2ccc(Cl)cc2)c2cccc(Br)c2)ncn1`, the figure is 6.87; as for `CCCCCNc1cc(N[C@@H](C)[C@@H](Cc2ccc(Cl)cc2)c2cccc(Br)c2)nc(C(F)(F)F)n1`, 7.23. In turn, `C[C@H](Nc1cc(NC2CCCCC2)nc(C(F)(F)F)n1)[C@@H](Cc1ccc(Cl)cc1)c1cccc(Br)c1` gave a negative logarithm of the IC50 (pIC50) of 7.65. Still for that read-out and setting: next, `CSc1nc(NC2CCCCC2)cc(N[C@@H](C)[C@@H](Cc2ccc(Cl)cc2)c2cccc(Br)c2)n1`: 7.24; `C[C@H](Nc1cc(N2CCCCC2)nc(C(F)(F)F)n1)[C@@H](Cc1ccc(Cl)cc1)c1cccc(Br)c1`: 6.71. The compound `CCCCNc1cc(N[C@@H](C)[C@@H](Cc2ccc(Cl)cc2)c2cccc(Br)c2)nc(C)n1` had a negative-log IC50 (pIC50) of 7.09. Compound `CC1CCN(c2cc(N[C@@H](C)[C@@H](Cc3ccc(Cl)cc3)c3cccc(Br)c3)ncn2)CC1` had a pIC50 of 7.12.

`C[C@H](Nc1cc(NCc2ccccn2)ncn1)[C@@H](Cc1ccc(Cl)cc1)c1cccc(Br)c1`: the pIC50 is 6.58. Take `CCCCNc1cc(N[C@@H](C)[C@@H](Cc2ccc(Cl)cc2)c2cccc(Br)c2)nc(SC)n1`: the pIC50 is 7.16.

`Cc1nc(N[C@@H](C)[C@@H](Cc2ccc(Cl)cc2)c2cccc(Br)c2)cc(N2CCCCC2)n1` showed a negative logarithm of the IC50 (pIC50) of 7.54. Still for that read-out and setting: next, `CC(C)CCNc1cc(N[C@@H](C)[C@@H](Cc2ccc(Cl)cc2)c2cccc(Br)c2)ncn1`: 6.95. Still for that read-out and setting: next, `CCCCc1cc(N[C@@H](C)[C@@H](Cc2ccc(Cl)cc2)c2cccc(Br)c2)ncn1`: 7.13; `C[C@H](Nc1cc(NCc2ccccc2)ncn1)[C@@H](Cc1ccc(Cl)cc1)c1cccc(Br)c1`: 6.71; `C[C@H](Nc1cc(OC2CCCCC2)ncn1)[C@@H](Cc1ccc(Cl)cc1)c1cccc(Br)c1`: 7.02.

For `C[C@H](Nc1cc(N2CCCCCC2)ncn1)[C@@H](Cc1ccc(Cl)cc1)c1cccc(Br)c1`, the negative logarithm of the IC50 (pIC50) was 7.03. Still for that read-out and setting: next, `C[C@H](Nc1cc(N2CCC(C(F)(F)F)CC2)ncn1)[C@@H](Cc1ccc(Cl)cc1)c1cccc(Br)c1`: 7.12; `CSc1nc(N[C@@H](C)[C@@H](Cc2ccc(Cl)cc2)c2cccc(Br)c2)cc(N2CCCCC2)n1`: 6.96. On the same count and under the same terms, as for `Cc1nc(N[C@@H](C)[C@@H](Cc2ccc(Cl)cc2)c2cccc(Br)c2)cc(N(C)C)n1`, the figure is 6.89. The same measure, in the same setting: next, `CCCCCCNc1cc(N[C@@H](C)[C@@H](Cc2ccc(Cl)cc2)c2cccc(Br)c2)ncn1`: 6.47; `Cc1nc(NCc2ccc(C(F)(F)F)cc2)cc(N[C@@H](C)[C@@H](Cc2ccc(Cl)cc2)c2cccc(Br)c2)n1`: 6.80.

For the compound `CSc1nc(NC2CCCCCC2)cc(N[C@@H](C)[C@@H](Cc2ccc(Cl)cc2)c2cccc(Br)c2)n1`, the negative-log IC50 (pIC50) was 7.48. The same measure, in the same setting: as for `CCC(CC)Nc1cc(N[C@@H](C)[C@@H](Cc2ccc(Cl)cc2)c2cccc(Br)c2)ncn1`, the figure is 7.03; as for `CCCCOc1cc(N[C@@H](C)[C@@H](Cc2ccc(Cl)cc2)c2cccc(Br)c2)ncn1`, 7.12. Same read-out and setting: as for `CC[C@H](Nc1cc(NC2CCCCCC2)ncn1)[C@@H](Cc1ccc(Cl)cc1)c1cccc(Br)c1`, the figure is 6.20; as for `C[C@H](Nc1cc(N2CCCC2)ncn1)[C@@H](Cc1ccc(Cl)cc1)c1cccc(Br)c1`, 6.94. Same read-out and setting: as for `C[C@H](Nc1cc(N2CCOCC2)ncn1)[C@@H](Cc1ccc(Cl)cc1)c1cccc(Br)c1`, the figure is 7.16; as for `CCCNc1cc(N[C@@H](C)[C@@H](Cc2ccc(Cl)cc2)c2cccc(Br)c2)ncn1`, 7.32; as for `Cc1nc(NC2CCCCC2)cc(N[C@@H](C)[C@@H](Cc2ccc(Cl)cc2)c2cccc(Br)c2)n1`, 7.66. Take `C[C@H](Nc1cc(OCC2CCCCC2)ncn1)[C@@H](Cc1ccc(Cl)cc1)c1cccc(Br)c1`: the pIC50 is 6.87. Consider `Clc1ccc(C[C@H](CNc2cc(N3CCCCC3)ncn2)c2cccc(Br)c2)cc1`, for which the pIC50 is 7.15. `Clc1ccc(C[C@H](CNc2cc(NC3CCCCCC3)ncn2)c2cccc(Br)c2)cc1`: the pIC50 is 5.81.

Consider `CC[C@H](Nc1cc(N2CCCCC2)ncn1)[C@@H](Cc1ccc(Cl)cc1)c1cccc(Br)c1`, for which the negative-log IC50 (pIC50) was 6.55.
